Source: PubChem
Only some compounds are listed: those with a hit (about 2.9% of all), similar ones and a draw of the others.
OX1R antag-1: human HCRTR1 antagonism | CHO/OX1R cells, Fluo-8 calcium fluorescence, orexin A | AID 434989 | inhibition, % at 5 µM | actives 0.43% (n = 330,000) | O43613;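 active = inhibition above its plate's threshold, mean inhibition of all tested compounds on the plate plus 3 SD, cut at about 37% in these data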
Target sequence (O43613 whole entry, looked up): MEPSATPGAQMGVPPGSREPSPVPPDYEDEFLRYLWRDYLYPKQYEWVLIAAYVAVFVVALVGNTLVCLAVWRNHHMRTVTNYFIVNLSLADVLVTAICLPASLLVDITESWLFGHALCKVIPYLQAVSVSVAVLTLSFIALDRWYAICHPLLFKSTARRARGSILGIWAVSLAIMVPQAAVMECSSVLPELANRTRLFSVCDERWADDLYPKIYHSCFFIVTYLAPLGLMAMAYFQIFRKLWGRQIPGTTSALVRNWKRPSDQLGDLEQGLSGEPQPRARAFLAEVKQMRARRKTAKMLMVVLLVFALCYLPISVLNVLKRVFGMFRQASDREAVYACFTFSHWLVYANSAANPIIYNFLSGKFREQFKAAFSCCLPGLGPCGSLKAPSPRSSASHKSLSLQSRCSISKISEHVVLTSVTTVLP
CHO-K1 Ca ag: nonselective activator or artifact in parental CHO-K1 cells; Fluo-8 calcium fluorescence; scaled to maximal ATP response, vehicle zero; activation, % at 3 µM; actives 0.48% (n = 360,000); in the data active = activation above about 15%;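 also: untransfected CHO-K1 host cells lacking M1 receptor as counterscreen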
CHO parental Ca: signal in parental CHO cells, OX1R antagonist counter-screen | parental CHO-K1, ATP-induced calcium, Fluo-8 fluorescence | inhibition, % at 5.6 µM | actives 0.63% (n = 330,000);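 active = inhibition above that plate's mean sample inhibition plus 3 SD, cut at about 26% in these data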
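Test system: untransfected parental CHO cell line; also added: ATP stimulus; dosing: 5.6 µM, single dose; signal: calcium-sensitive Fluo-8 fluorescence; measure: percent inhibition of ATP-evoked calcium rise, normalized to controls; benchmarks: low control ATP plus DMSO, high control DMSO only; replication: one well per compound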
OX1R antag-2: OX1R (human) antagonism; O43613; OX1R-expressing cells, FRET antagonist read-out; inhibition, % at 6.6 µM; actives 1.8% (n = 330,000); AID 485270; in the data active = inhibition mostly above about 38%, no sharp cut-off; inactive = mostly below about 40%
CHO-K1 Ca antag: counter-screen for M1 antagonists: effect in parental CHO-K1 cells | ATP-induced calcium, Fluo-8 fluorescence | inhibition, % at 3 µM | actives 0.6% (n = 360,000) | AID 602250;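 active = inhibition above a per-plate cutoff, the plate's mean sample inhibition plus 3 SD, cut at about 24% in these data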
M1 PAM parental: nonselective activator or artifact in parental CHO-K1 calcium assay; ATP EC20, Fluo-8 calcium fluorescence; 0% at ATP EC20, 100% at ATP max; activation, % at 3 µM; actives 0.02% (n = 360,000); AID 602247;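 active = activation above the run cutoff, the mean activation of all test compounds plus 3 SD, cut at about 40% in these data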;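 also: peak over basal fluorescence ratio in a 140 s read after ATP addition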
Large screens that a line does not name were inactive.

O=C(O)c1cc([N+](=O)[O-])ccc1NCCO	none
Cc1ncc(C[n+]2ccc(C)c(C)c2)c(N)n1	none
COc1cccc(/C=N/Nc2nnc3c(n2)[nH]c2ccccc23)c1OC	OX1R antag-2 45
N#C/C(=C\c1ccc(O)cc1)C(=O)NCc1cccc(Cl)c1	CHO-K1 Ca ag 17
C/C(=N\NC(=O)c1nnn(-c2nonc2N)c1CSc1ccccc1)c1cccnc1	none
CNc1snc(C)c1C(=O)OC(C)C(=O)c1ccc(F)cc1 (centres undefined)	none
N#CC1(NC(=O)COC(=O)c2cc([N+](=O)[O-])ccc2N2CCOCC2)CCCCC1	OX1R antag-2 52
CCOC(=O)C1=C(C)c2ccccc2N(C(=O)OC)C1(C)C(=O)OCC (centres undefined)	OX1R antag-2 32.7
Cc1cccc(C(=O)N2CCN(c3ccc([N+](=O)[O-])c(N4CCOCC4)c3)CC2)c1	OX1R antag-2 75
CN1CCOc2c1cnn(CCO)c2=O	none (no result: OX1R antag-1, CHO parental Ca, OX1R antag-2)
O=C(N=C1SC2CS(=O)(=O)CC2N1Cc1ccccc1Cl)C1CCCO1 (centres undefined)	none
O=[N+]([O-])c1cc(Br)c2nsnc2c1N1CCOCC1	OX1R antag-2 29
O=C(CN1CCOCC1)Nc1ccc(OC(F)(F)F)cc1	none
CCOc1ccccc1/C=C/c1onc(C)c1S(=O)(=O)N1CCC(C(=O)NC(C)(C)C)CC1	none
Nc1ccccc1SC1CC(=O)N(c2ccc(Cl)c(Cl)c2)C1=O (centres undefined)	CHO parental Ca 34.3
O=C(CSc1ccc(F)cc1)NCC1(N2CCOCC2)CCCCC1	none
COc1ccc(OC)c(NC(=O)CN(Cc2ccc(F)cc2)C2CCCCC2)c1	CHO parental Ca 45
NC1=NC(=O)/C(=C/c2cn(CCC(=O)O)nc2-c2ccc(Cl)cc2)S1	none
Cc1cc(OC(F)F)ccc1NC(=O)Nc1ccc([N+](=O)[O-])cc1	CHO parental Ca 56.8
COC(=O)c1ccc(CSc2nc3ccccc3o2)cc1	CHO-K1 Ca antag 28.7
COc1cc([N+](=O)[O-])cc(/C=C2/SC(=S)N(Cc3ccccc3)C2=O)c1O	OX1R antag-1 68, CHO-K1 Ca ag 37, CHO parental Ca 49, CHO-K1 Ca antag 40
Oc1ccc(CCNc2ncnc3ccc(Cl)cc23)cc1	OX1R antag-1 43, CHO-K1 Ca ag 16, CHO parental Ca 72, OX1R antag-2 86
Cn1cnc([N+](=O)[O-])c1Sc1nc(N)nc2c1ncn2C1OC(CO)C(O)C1O (centres undefined)	none (no result: OX1R antag-1, CHO parental Ca, OX1R antag-2)
CC1CN(C2=NC(=O)/C(=C/c3ccncc3)S2)CC(C)O1 (centres undefined)	OX1R antag-2 34
O=C(OCC(=O)c1c[nH]c2ccccc12)c1cccc([N+](=O)[O-])c1	none
O=C(Nc1ccc(Cl)cc1)Nc1ccccc1CC[N+](=O)[O-]	CHO-K1 Ca antag 23.7
Cc1ccsc1C1C2=C(CC(C)(C)CC2=O)Nc2ncnn21 (centres undefined)	none
CC(C)(C)c1ccc(OCCOc2ccc(C(C)(C)C)cc2NC=O)c(NC=O)c1	OX1R antag-1 41.3, CHO parental Ca 69.3
COCCN1C(=O)c2ccc(C(=O)Nc3nccs3)cc2C1=O	OX1R antag-2 45.9
CCCCOc1ccccc1NC(=O)c1scc2c1OCCO2	M1 PAM parental 52.8 (no result: OX1R antag-1, CHO parental Ca, OX1R antag-2)
CCOC(=O)c1sc(-c2ccccn2)nc1C	CHO-K1 Ca ag 15.7
CCCOc1ccc(C(=O)N(Cc2cccs2)C2CCS(=O)(=O)C2)cc1 (centres undefined)	none
O=C(Nc1cccc(Cl)c1)c1ccc(S(=O)(=O)NCC2CCCO2)cc1 (centres undefined)	none
Oc1ccccc1-c1cc(C(F)(F)C(F)F)[nH]n1	none
COc1ccc(CC2(CO)CCN(CC3=Cc4cc(Cl)ccc4OC3)CC2)cc1	OX1R antag-1 43.1, CHO parental Ca 63.7
CC1(C(=O)NS(=O)(=O)c2ccccc2Cl)CCN1C(=O)c1ccccc1 (centres undefined)	none (no result: OX1R antag-1, CHO parental Ca, OX1R antag-2)
Oc1ccc(Br)cc1C=Nc1ccc2c3c(cccc13)CC2	OX1R antag-1 56.5, CHO-K1 Ca ag 22.0, CHO parental Ca 41.5, CHO-K1 Ca antag 32.4
Cc1cc(C(=O)N/N=C\c2cc(C(C)(C)C)c(O)c(C(C)(C)C)c2)n[nH]1	none
Cc1ccc(C(=O)N/C(=C\c2cccnc2)C(=O)N2CCCC2)cc1	none
COC(=O)Nc1ccc(S(=O)(=O)N2CCC(C)CC2)cc1	none
CCCCn1nnnc1C(c1ccccc1)N1CCN(c2ccc(C(F)(F)F)cc2[N+](=O)[O-])CC1 (centres undefined)	none (no result: OX1R antag-1, CHO parental Ca, OX1R antag-2)
CCOc1ccccc1NC(=S)NCCc1ccccc1	none
O=C(Nc1ccc2c(c1)OCO2)c1cc(C2CCCCN2S(=O)(=O)Cc2ccccc2)on1 (centres undefined)	none (no result: OX1R antag-1, CHO parental Ca, OX1R antag-2)
C#Cc1ccc([C@H]2C=C(C(=O)NCc3nc4ccccc4[nH]3)O[C@@H](OCC)[C@@H]2CCCO)cc1	none
COc1ccc(/C=C\C(=O)O[C@@H]2C(O)C(O[C@@H]3OC(C)[C@H](O[C@@H]4OCC(O[C@H]5O[C@H](CO)[C@@H](O)C(O)C5O)C(O)C4O)C(O)C3O)[C@H](OC(=O)[C@]34CCC(C)(C)C[C@@H]3C3=CCC5[C@@]6(C)CC(O)C(O[C@@H]7OC(CO)C(O)[C@H](O)[C@H]7O)[C@@](C)(C(=O)O)C6CC[C@@]5(C)[C@]3(CO)CC4)O[C@H]2C)cc1 (some centres undefined)	OX1R antag-1 110, CHO-K1 Ca ag 90, CHO parental Ca 101, CHO-K1 Ca antag 71
Cc1cc(CSc2ccccc2)ccc1NC(=O)c1ccc(Cl)c([N+](=O)[O-])c1	CHO-K1 Ca antag 28
CC(C)(C)OC(=O)C[C@H]1C/C=C\C[C@@H](CC(=O)N(CCO)Cc2ccccc2)C(=O)NC[C@H](c2ccccc2)OC1=O	none
FC(F)C(F)(F)c1cc(-c2ccc(Cl)cc2)n[nH]1	OX1R antag-1 73, CHO-K1 Ca ag 18, CHO parental Ca 56
Fc1ccc(-c2nc3ccccn3c2NCc2ccc3c(c2)OCO3)cc1	CHO-K1 Ca antag 25.7
O=C(Nc1ccc2c(c1)N(S(=O)(=O)c1cccs1)CCC2)c1c(F)cccc1Cl	OX1R antag-2 54.8
O=C(CSc1n[nH]c(=O)n1C1CC1)c1ccc(F)cc1	none
Cn1c(=O)c2c(nc(N3CCCCCC3)n2CC(=O)c2ccccc2)n(C)c1=O	none
O=c1nc(N2CCCC2)nc(Nc2ccccc2)[nH]1	none
Cc1cccc(-c2noc(CN(C(=O)C(c3ccccc3)c3ccccc3)C(C)C)n2)c1	CHO parental Ca 69, OX1R antag-2 43
O=C(C[C@@H]1C/C=C/CC[C@H](Cc2ccc(F)cc2)C(=O)OC[C@@H](Cc2ccccc2)NC1=O)N[C@H](CO)Cc1ccccc1	none
O=C(O)Cn1c2ccccc2c2nc3ccccc3nc21	none (no result: OX1R antag-1, CHO parental Ca, OX1R antag-2)
CCC(OC(=O)CN1C(=O)C(=O)c2ccccc21)C(=O)Nc1ccc(S(N)(=O)=O)cc1 (centres undefined)	OX1R antag-2 50
CC(NC(=O)COC(=O)c1ccccc1O)c1ccccc1 (centres undefined)	none (no result: OX1R antag-1, CHO parental Ca, OX1R antag-2)
COc1ccc(-c2cc(N)n(CCC#N)n2)c(OC)c1	none
COC(=O)c1cccc(NC(=O)/C=C/c2ccc3c(c2)OCO3)c1	OX1R antag-2 51.8
O=C(c1cc(COc2ccc3ncccc3c2)on1)N1CCCC1	none
CN(CC(=O)Nc1cccc(F)c1)C(=O)CSc1nc2ccccc2s1	none
OC[C@@H]1CN(Cc2ccncc2)C[C@H](n2cnc3c(N4CCOCC4)ncnc32)O1	none (no result: OX1R antag-1, CHO parental Ca, OX1R antag-2)
CN(C)CCCN(C(=O)c1ccc([N+](=O)[O-])o1)c1nc2cc3c(cc2s1)OCO3	none
COC(=O)c1cccc(NC(=O)Nc2ccc(Cl)c(Cl)c2)c1	OX1R antag-1 66.7, CHO-K1 Ca ag 15.8, OX1R antag-2 69.0
CCOC(=O)c1c(-c2ccccc2)csc1NC(=O)CSc1nc(C)cc(C)n1	CHO parental Ca 37
